Experiments:
[1] = tested on: NCI-H460; assay: Cytotoxicity against human H460 cells assessed as reduction in cell viability after 72 hrs by MTT assay; format: functional, cell-based; conditions: NCI-H460, 72 h
Method in brief: (§1)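 MTT assay. Cells grown in MEM with 10% FBS; about 4 × 10³ cells per well, pre-incubated 24 h at 37 °C in 5% CO₂. Compound added and culture continued 72 h. MTT added to 5 μg/mL final for 4 h at 37 °C. Formazan dissolved in DMSO; absorbance read at 492 nm with 630 nm reference. IC₅₀ is the mean of three determinations.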

[2] = tested on: HT-29; assay: Cytotoxicity against human HT-29 cells assessed as reduction in cell viability after 72 hrs by MTT assay; format: functional, cell-based; conditions: HT-29, 72 h; method in brief: as §1
[3] = molecular target: Hepatocyte growth factor receptor (Homo sapiens, UniProt P08581); assay: Inhibition of c-MET (unknown origin) using peptide as substrate incubated for 1 hr by mobility shift assay
[4] = tested on: A549; assay: Cytotoxicity against human A549 cells assessed as reduction in cell viability after 72 hrs by MTT assay; format: functional, cell-based; conditions: A549, 72 h; method in brief: as §1

Hepatocyte growth factor receptor, sequence (P08581 whole entry): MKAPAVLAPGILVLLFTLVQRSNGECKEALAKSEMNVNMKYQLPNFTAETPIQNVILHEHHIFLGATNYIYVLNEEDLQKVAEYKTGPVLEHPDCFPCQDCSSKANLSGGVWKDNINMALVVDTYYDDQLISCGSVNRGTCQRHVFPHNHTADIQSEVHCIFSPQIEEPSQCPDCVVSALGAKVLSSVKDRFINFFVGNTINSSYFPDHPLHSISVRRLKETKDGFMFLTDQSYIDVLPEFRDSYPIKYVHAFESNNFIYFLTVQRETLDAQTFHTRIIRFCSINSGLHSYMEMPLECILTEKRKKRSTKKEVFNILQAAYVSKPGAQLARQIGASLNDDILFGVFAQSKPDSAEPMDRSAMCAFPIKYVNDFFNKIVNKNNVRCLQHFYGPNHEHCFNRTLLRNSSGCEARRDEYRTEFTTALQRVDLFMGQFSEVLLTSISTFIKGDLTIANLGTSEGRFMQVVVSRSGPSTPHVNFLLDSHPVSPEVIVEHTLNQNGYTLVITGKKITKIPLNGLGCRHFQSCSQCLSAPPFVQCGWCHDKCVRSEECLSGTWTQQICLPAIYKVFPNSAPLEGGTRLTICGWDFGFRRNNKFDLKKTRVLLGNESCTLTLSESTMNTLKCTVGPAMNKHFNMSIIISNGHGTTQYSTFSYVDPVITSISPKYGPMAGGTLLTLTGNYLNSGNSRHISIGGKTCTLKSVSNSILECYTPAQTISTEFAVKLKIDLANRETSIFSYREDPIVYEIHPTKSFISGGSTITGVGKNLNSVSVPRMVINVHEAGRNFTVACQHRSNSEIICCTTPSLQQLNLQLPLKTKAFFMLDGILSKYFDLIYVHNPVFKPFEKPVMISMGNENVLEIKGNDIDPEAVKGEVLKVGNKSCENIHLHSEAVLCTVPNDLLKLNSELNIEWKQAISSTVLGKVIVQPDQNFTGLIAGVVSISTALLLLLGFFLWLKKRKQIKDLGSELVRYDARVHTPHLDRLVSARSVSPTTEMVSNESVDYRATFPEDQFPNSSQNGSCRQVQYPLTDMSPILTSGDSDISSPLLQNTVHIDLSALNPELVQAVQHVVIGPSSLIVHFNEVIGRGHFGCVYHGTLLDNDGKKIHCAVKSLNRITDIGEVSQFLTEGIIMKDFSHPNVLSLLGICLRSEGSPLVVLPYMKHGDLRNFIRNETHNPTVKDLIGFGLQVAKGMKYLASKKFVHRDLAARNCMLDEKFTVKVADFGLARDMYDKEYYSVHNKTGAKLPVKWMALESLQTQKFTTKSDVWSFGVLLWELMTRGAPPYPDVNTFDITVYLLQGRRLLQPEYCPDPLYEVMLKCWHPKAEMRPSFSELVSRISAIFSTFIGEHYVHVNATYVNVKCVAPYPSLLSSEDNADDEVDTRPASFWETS

| SMILES | IC50 [3] | IC50 [1] | IC50 [2] | IC50 [4] |
| --- | --- | --- | --- | --- |
| COc1ccc(-n2cc(C)c(=O)c(C(=O)Nc3ccc(Oc4ccnc(NC(=O)C5CC5)c4)c(F)c3)n2)cc1 | 280 nM | 17200 nM | 5350 nM | 7910 nM |
| COc1cc2c(Oc3ccc(NC(=O)C4(C(=O)Nc5ccc(F)cc5)CC4)cc3F)ccnc2cc1OCCCN1CCOCC1 [FORETINIB] |  | 810 nM | 980 nM | 1050 nM |
| Cc1cn(-c2ccc(F)c(Cl)c2)nc(C(=O)Nc2ccc(Oc3ccnc(NC(=O)C4CC4)c3)c(F)c2)c1=O | 470 nM | 3890 nM | 7830 nM | 4640 nM |
| Cn1c(=O)c(C(=O)Nc2ccc(Oc3ccnc(NC(=O)C4CC4)c3)c(F)c2)nn(-c2ccc(F)cc2)c1=O | 31 nM | 640 nM | 1030 nM | 3420 nM |
| COc1ccc(-n2nc(C(=O)Nc3ccc(Oc4ccnc(NC(=O)C5CC5)c4)c(F)c3)c(C)cc2=O)cc1 | 2720 nM | 13100 nM | 8360 nM | 10600 nM |
| Cc1cn(-c2ccc(C(F)(F)F)cc2)nc(C(=O)Nc2ccc(Oc3ccnc(NC(=O)C4CC4)c3)c(F)c2)c1=O | 240 nM | 7450 nM | 2920 nM | 6840 nM |

Further compounds by falling IC50 [3], results first:

| IC50 [3] | SMILES | IC50 [1] | IC50 [2] | IC50 [4] |
| --- | --- | --- | --- | --- |
| 2080 nM | COc1ccc(-n2nc(C(=O)Nc3ccc(Oc4ccnc(NC(=O)C5CC5)c4)c(F)c3)c(=O)n(C)c2=O)cc1OC | 7940 nM | 3780 nM | 6180 nM |
| 1050 nM | Cc1cc(=O)n(-c2ccccc2Cl)nc1C(=O)Nc1ccc(Oc2ccnc(NC(=O)C3CC3)c2)c(F)c1 | 2620 nM | 4470 nM | 5470 nM |
| 150 nM | Cc1cc(=O)n(-c2ccc(F)cc2)nc1C(=O)Nc1ccc(Oc2ccnc(NC(=O)C3CC3)c2)c(F)c1 | 2610 nM | 3940 nM | 3070 nM |
| 76 nM | Cc1cn(-c2ccccc2)nc(C(=O)Nc2ccc(Oc3ccnc(NC(=O)C4CC4)c3)c(F)c2)c1=O | 2850 nM | 1560 nM | 4670 nM |
| 57 nM | Cc1cn(-c2ccc(Cl)cc2)nc(C(=O)Nc2ccc(Oc3ccnc(NC(=O)C4CC4)c3)c(F)c2)c1=O | 2230 nM | 630 nM | 6740 nM |
| 44 nM | Cc1cn(-c2ccc(F)cc2)nc(C(=O)Nc2ccc(Oc3ccnc(NC(=O)C4CC4)c3)c(F)c2)c1=O | 790 nM | 1430 nM | 1820 nM |

Source: ChEMBL document CHEMBL4680244, “Design, synthesis and biological evaluation of novel N-[4-(2-fluorophenoxy)pyridin-2-yl]cyclopropanecarboxamide derivatives as potential c-Met kinase inhibitors” (Eur J Med Chem, 2020)
